Assay results taken from ChEMBL document CHEMBL3797125, “Discovery of GluN2A-Selective NMDA Receptor Positive Allosteric Modulators (PAMs): Tuning Deactivation Kinetics via Structure-Based Design” (J Med Chem, 2016).

Assays:
[1] = tested on: human MDR1 (P-gp); experiment: Efflux ratio of permeability from basolateral to apical over apical to basolateral side in MDCK cells expressing human MDR1; format: ADME, cell-based, Canis lupus familiaris; settings: dog
[2] = target: T1, Glutamate NMDA receptor; GRIN1/GRIN2A (Homo sapiens, UniProt Q05586+Q12879); experiment: Positive allosteric modulation of GluN1/GluN2A NMDAR (unknown origin) expressed in Dox-inducible cells measured every 5 mins by BD calcium indicator dye based-fluorescence analysis in presence of glutamate/glycine; format: cell-based
In short: (§1)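 GluN2A-containing NMDAR cell line, harvested, seeded, doxycycline 2 µg/mL overnight with 500 µM ketamine for protection, then washed and loaded with calcium dye for 50 min. Compound added at 2x concentration in 2x EC30 Glu (EC30 set daily from Glu dose-response); saturating Gly throughout; fluorescence recorded over 5 min.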

[3] = target: T2, Glutamate receptor 2 (Homo sapiens, UniProt P42262); experiment: Positive allosteric modulation of human GluA2 AMPAR flip isomer expressed in Dox-inducible cells at 125 uM measured every 5 mins by BD calcium indicator dye based-fluorescence analysis in presence of glutamate; format: cell-based
[4] = target: T2, Glutamate receptor 2; experiment: Positive allosteric modulation of human GluA2 AMPAR flop isomer expressed in Dox-inducible cells at 125 uM measured every 5 mins by BD calcium indicator dye based-fluorescence analysis in presence of glutamate; format: cell-based
[5] = target: T2, Glutamate receptor 2; experiment: Positive allosteric modulation of human GluA2 AMPAR flop isomer expressed in Dox-inducible cells measured every 5 mins by BD calcium indicator dye based-fluorescence analysis in presence of glutamate; format: cell-based
[6] = target: T2, Glutamate receptor 2; experiment: Positive allosteric modulation of human GluA2 AMPAR flip isomer expressed in Dox-inducible cells measured every 5 mins by BD calcium indicator dye based-fluorescence analysis in presence of glutamate; format: cell-based
[7] = target: T1, Glutamate NMDA receptor; GRIN1/GRIN2A; experiment: Positive allosteric modulation of GluN1/GluN2A NMDAR (unknown origin) expressed in Dox-inducible cells at 125 uM measured every 5 mins by BD calcium indicator dye based-fluorescence analysis in presence of glutamate/glycine; format: cell-based; in short: as §1

T2 sequence (P42262 whole entry): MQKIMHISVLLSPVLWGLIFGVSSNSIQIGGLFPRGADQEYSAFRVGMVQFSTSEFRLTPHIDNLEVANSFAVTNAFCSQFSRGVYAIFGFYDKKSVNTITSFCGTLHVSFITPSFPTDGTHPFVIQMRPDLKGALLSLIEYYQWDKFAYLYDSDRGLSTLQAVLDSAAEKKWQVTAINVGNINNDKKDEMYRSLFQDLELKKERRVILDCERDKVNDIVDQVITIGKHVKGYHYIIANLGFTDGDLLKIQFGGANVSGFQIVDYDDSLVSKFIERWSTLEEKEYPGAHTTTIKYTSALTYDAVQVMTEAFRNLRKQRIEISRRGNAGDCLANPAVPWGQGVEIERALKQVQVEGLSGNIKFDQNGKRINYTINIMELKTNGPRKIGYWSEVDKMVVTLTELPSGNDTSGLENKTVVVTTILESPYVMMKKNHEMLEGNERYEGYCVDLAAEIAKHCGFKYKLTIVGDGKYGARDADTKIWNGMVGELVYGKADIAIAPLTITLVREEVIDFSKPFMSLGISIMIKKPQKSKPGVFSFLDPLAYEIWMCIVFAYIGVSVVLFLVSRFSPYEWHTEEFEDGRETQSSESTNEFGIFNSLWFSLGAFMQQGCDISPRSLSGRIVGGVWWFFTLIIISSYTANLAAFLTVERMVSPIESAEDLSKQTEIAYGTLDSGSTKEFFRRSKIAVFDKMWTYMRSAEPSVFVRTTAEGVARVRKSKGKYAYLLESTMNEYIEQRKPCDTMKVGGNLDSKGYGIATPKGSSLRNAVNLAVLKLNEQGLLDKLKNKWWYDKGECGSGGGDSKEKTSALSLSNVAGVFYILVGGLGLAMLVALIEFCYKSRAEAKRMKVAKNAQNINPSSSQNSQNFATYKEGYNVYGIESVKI

efflux ratio [1]	EC50 [2] [nM]	%max [3] [%]	%max [4] [%]	EC50 [5] [nM]	EC50 [6] [nM]	%max [7] [%]	SMILES
0.9	2200	11	8	60200	75800	69	CCN(Cc1cc(=O)n2c(N3CCOCC3)c(C)sc2n1)c1ccc(F)cc1
2.2	3100	4	8			75	CCNC(=O)c1c(C)sc2nc(C(C)c3cccc(C(F)(F)F)c3F)cc(=O)n12 (racemic)
0.6	183	37	30	5500	32300	154	CCN(Cc1cc(=O)n2c(C(C)O)c(C)sc2n1)c1ccc(F)cc1 (racemic)
57	414	32	43	9100		144	CCNC(=O)c1c(C)sc2nc(Cn3nc(C(F)(F)F)cc3OCC)cc(=O)n12
22	1700	6	13			170	CCNC(=O)c1c(C)sc2nc(CN(CC)c3ccc(F)cn3)cc(=O)n12
33	4900	8	19			128	CCNC(=O)c1c(C)sc2nc(Cn3nc(C(F)(F)F)cc3C)cc(=O)n12
22	12900	1	0			94	CCNC(=O)c1c(C)sc2nc(Cc3cc(C#N)ccc3Cl)cc(=O)n12
5.8	7000	8	19			123	CCNC(=O)c1c(C)sc2nc(CNc3ccc(F)cc3)cc(=O)n12
0.51	454	57	27	359	1700	117	Cc1sc2nc(Cc3cccc(C(F)(F)F)c3F)cc(=O)n2c1C1CC1CO (racemic)
20	1900	18	21	66200		113	CCNC(=O)c1c(C)sc2nc(Cc3cccc(C(F)(F)F)c3)cc(=O)n12
3.1	9100	3	3			102	CCNC(=O)c1c(C)sc2nc(Cc3cccc(C#N)c3F)cc(=O)n12
1.3	17.7	85	52	48	150	147	Cc1sc2nc(Cn3nc(C(F)(F)F)cc3Cl)cc(=O)n2c1[C@@H]1C[C@H]1CO
1.2	137	56	16	972		148	CCN(Cc1cc(=O)n2c(-c3cncnc3)c(C)sc2n1)c1ccc(F)cc1
12.6	132	5	32	48700		171	CCCN(Cc1cc(=O)n2c(C(=O)NCC)c(C)sc2n1)c1ccc(F)cc1
1	63	65	5	2400	12400	157	CCN(Cc1cc(=O)n2c(C(C)(C)O)c(C)sc2n1)c1ccc(F)cc1
1.1	649	39	83	1900	66300	153	CCN(Cc1cc(=O)n2c(CO)c(C)sc2n1)c1ccc(F)cc1

efflux ratio [1]	EC50 [2] [nM]	%max [3] [%]	%max [4] [%]	EC50 [5] [nM]	EC50 [6] [nM]	%max [7] [%]	SMILES
0.8	382	7	6	2300	5400	122	Cc1sc2nc(COc3ccc(F)cc3)cc(=O)n2c1[C@@H]1C[C@H]1CO
1	73	66	41	2500	36100	144	O=c1cc(Cn2nc(C(F)(F)F)cc2Cl)nc2sc(C(F)(F)F)c([C@@H]3C[C@H]3CO)n12
1.2	24.4	84	64	204	870	184	CCN(Cc1cc(=O)n2c([C@@H]3C[C@H]3CO)c(C)sc2n1)c1ccc(F)cc1
1	183	37	45	1500	33200	169	CCN(Cc1cc(=O)n2c(CCCO)c(C)sc2n1)c1ccc(F)cc1
21.5	17000	2	1			99	CCNC(=O)c1c(C)sc2nc(Cn3ccc(C(F)(F)F)n3)cc(=O)n12
44	17500	2	2			102	CCNC(=O)c1c(C)sc2nc(Cc3cc(C#N)ccc3C3CC3)cc(=O)n12
1.3	685	15	1		34400	129	CCN(Cc1cc(=O)n2c(C(C)C)c(C)sc2n1)c1ccc(F)cc1
	2600	38	20	8600	35900	122	CCN(Cc1cc(=O)n2c(C3CCC3)c(C)sc2n1)c1ccc(F)cc1
3.7	57100	3	10			60	CCNC(=O)c1c(C)sc2nc(Cn3nc(C(F)(F)F)cc3OCC(C)C)cc(=O)n12
8.6	434	2	2			159	CCNC(=O)c1c(C)sc2nc(CN(C)c3ccc(F)cc3)cc(=O)n12
1.2	168	75	11	4500	33800	144	CCN(Cc1cc(=O)n2c(-c3cccnc3)c(C)sc2n1)c1ccc(F)cc1
0.9	129	13	60	10700	66600	181	CCN(Cc1cc(=O)n2c(C#N)c(C)sc2n1)c1ccc(F)cc1
1.8	1200	9	20	29400	28300	94	CCNC(=O)c1c(C)sc2nc(Cc3cccc(C(F)(F)F)c3F)cc(=O)n12
1	312	95	93	245	252	150	CCN(Cc1cc(=O)n2cc(C)sc2n1)c1ccc(F)cc1
9.8	131	18	38			185	CCN(Cc1cc(=O)n2c(C(=O)NC)c(C)sc2n1)c1ccc(F)cc1
2.2	536	54	60	6400		147	CCNC(=O)c1c(C)sc2nc(Cn3nc(C(F)(F)F)cc3C3CC3)cc(=O)n12
